Experimental data from ChEMBL document CHEMBL1287702, “Synthesis, cytotoxicity, and structure-activity relationship (SAR) studies of andrographolide analogues as anti-cancer agent” (Bioorg Med Chem Lett, 2010).
Activity calls are given as the source filed them. The calls are words filed in the database; no cut-off is given here.

Legend:
[1] = system: U-937; test: Antiproliferative activity against human U937 cells assessed as growth inhibition after 48 hrs by MTS-PMS assay; format: functional, cell-based
Method in brief: (§1)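 Cells at 2.5-5.0 × 10^4 per 200 µL were exposed to compounds (0-50 µM) for 48 h at 37 °C, 5% CO₂. MTS (2.0 mg/ml) and PMS (0.92 mg/ml), mixed 10:1, were added for 3 h at 37 °C, and A490 was read. Background was subtracted, viability was taken as a % of untreated, and IC50 was found by graphic extrapolation.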

[2] = system: THP-1; test: Antiproliferative activity against human THP1 cells assessed as growth inhibition after 48 hrs by MTS-PMS assay; format: functional, cell-based; method in brief: as §1
[3] = Antiproliferative activity against mouse NIH/3T3 cells assessed as growth inhibition after 48 hrs by MTS-PMS assay; format: cell-based, NIH3T3; method in brief: as §1
[4] = Antiproliferative activity against human L-132 cells assessed as growth inhibition after 48 hrs by MTS-PMS assay; format: cell-based, L132; method in brief: as §1
[5] = system: K562; test: Antiproliferative activity against human K562 cells assessed as growth inhibition after 48 hrs by MTS-PMS assay; format: functional, cell-based; method in brief: as §1
[6] = system: U-937; test: Induction of apoptosis in human U937 cell assessed as formation of apoptotic bodies with membrane blebbing at IC50 concentration after 24 hrs using Hoechst 33258 staining by confocal microscopic analysis; format: functional, cell-based
[7] = system: U-937; test: Induction of apoptosis in human U937 cell assessed as pre-necrotic cells at IC50 concentration after 24 hrs using Annexin V-FITC staining by flow cytometry relative to untreated control; format: functional
[8] = system: U-937; test: Induction of apoptosis in human U937 cell assessed as late apoptotic cells at IC50 concentration after 24 hrs using Annexin V-FITC staining by flow cytometry relative to untreated control; format: functional
[9] = system: U-937; test: Induction of apoptosis in human U937 cell assessed as early apoptotic cells at IC50 concentration after 24 hrs using Annexin V-FITC staining by flow cytometry relative to untreated control; format: functional
[10] = Homo sapiens, THP-1, 48 h, read-out: IC50
[11] = Mus musculus, NIH3T3, 48 h, read-out: IC50
[12] = Homo sapiens, L132, 48 h, read-out: IC50
[13] = Homo sapiens, U-937, 48 h, read-out: IC50
[14] = Homo sapiens, K562, 48 h, read-out: IC50

IC50 ([1]; u-937)	IC50 [2, 10] [µM]	IC50 [1, 13] [µM]	IC50 [5, 14] [µM]	Compound	IC50 [3, 11] [µM]	IC50 [4, 12] [µM]	also measured
Not Active	–	–	–	C=C1CC[C@@H]2[C@](C)(CO)[C@H](O)CC[C@@]2(C)[C@@H]1CCC1C(=O)OC[C@H]1OC(=O)CCC(=O)O (stereo partly specified)	–	–	–
Not Active	–	–	–	C=C1CC[C@@H]2[C@](C)(CO)[C@H](O)CC[C@@]2(C)[C@@H]1CCC1C(=O)OC[C@H]1OC(=O)/C=C\C(=O)O (stereo partly specified)	–	–	IC50 ([2]; thp-1): Not Active; IC50 ([3]; nih3t3): Not Active; IC50 ([4]; l132): Not Active; IC50 ([5]; k562): Not Active
–	7.77	9.72	42	C=C1CC[C@@H]2[C@](C)(CO)[C@H](O)CC[C@@]2(C)[C@@H]1C/C=C1/C(=O)OC[C@H]1OC(=O)/C=C\C(=O)O	11.3	12.8	–
–	10	19.5	31.4	C=C1CC[C@@H]2[C@]3(C)COC(C)(C)O[C@@H]3CC[C@@]2(C)[C@@H]1C/C=C1/C(=O)OC[C@H]1OC(=O)CCC(=O)O	36.7	21.7	–
Not Active	–	–	–	C=C1CC[C@@H]2[C@](C)(CO)[C@H](O)CC[C@@]2(C)[C@@H]1CCC1C(=O)OC[C@H]1OC(=O)c1ccccc1C(=O)O (stereo partly specified)	–	–	IC50 ([2]; thp-1): Not Active; IC50 ([3]; nih3t3): Not Active; IC50 ([4]; l132): Not Active; IC50 ([5]; k562): Not Active
Not Active	–	–	–	C=C1CC[C@@H]2[C@](C)(CO)[C@H](O)CC[C@@]2(C)[C@@H]1CCC1C(=O)OC[C@H]1OC(=O)CCCC(=O)O (stereo partly specified)	–	–	IC50 ([2]; thp-1): Not Active; IC50 ([3]; nih3t3): Not Active; IC50 ([4]; l132): Not Active; IC50 ([5]; k562): Not Active
–	26.2	15.6	36.5	C=C1CC[C@@H]2[C@]3(C)COC(C)(C)O[C@@H]3CC[C@@]2(C)[C@@H]1C/C=C1/C(=O)OC[C@H]1OC(=O)CCCC(=O)O	–	15.1	–
–	6.69	12.9	41.9	C=C1CC[C@@H]2[C@](C)(CO)[C@H](O)CC[C@@]2(C)[C@@H]1C/C=C1/C(=O)OC[C@H]1O [ANDROGRAPHOLIDE]	44.5	53.8	–
–	7.53	9.76	19.6	C=C1CC[C@@H]2[C@](C)(CO)[C@H](O)CC[C@@]2(C)[C@@H]1C/C=C1/C(=O)OC[C@H]1OC(=O)CCCC(=O)O	22.1	19.5	–
–	12.2	14.6	26.9	C=C1CC[C@@H]2[C@]3(C)COC(C)(C)O[C@@H]3CC[C@@]2(C)[C@@H]1C/C=C1/C(=O)OC[C@H]1OC(=O)c1ccccc1C(=O)O	16	18.8	–
–	5.84	5.47	25.3	C=C1CC[C@@H]2[C@](C)(CO)[C@H](O)CC[C@@]2(C)[C@@H]1C/C=C1/C(=O)OC[C@H]1OC(=O)CCC(=O)O	10.2	8.5	Activity [6]: Active; Activity [7]: 2.51%; Activity [8]: 27.25%; Activity [9]: 18.77%
–	14.8	–	–	C=C1CC[C@@H]2[C@]3(C)COC(C)(C)O[C@@H]3CC[C@@]2(C)[C@@H]1C/C=C1/C(=O)OC[C@H]1OC(=O)/C=C\C(=O)O	–	31.1	–
–	5.68	6.27	41.1	C=C1CC[C@@H]2[C@](C)(CO)[C@H](O)CC[C@@]2(C)[C@@H]1C/C=C1/C(=O)OC[C@H]1OC(=O)c1ccccc1C(=O)O	8.01	10.9	–
